Assay results as given in ChEMBL document CHEMBL1122070, “Potential antitrypanosomal agents. 1,N2-Disubstituted 2-amino-5-hydroxy-4-methylnaphtho[1,2-d]thiazolium salts and related compounds” (1982).
Active and inactive are the calls of the source. No cut-off for these calls is given here.

Assays:
Trypanosoma brucei [1] = test: Minimum concentration producing complete lysis of all trypanosomes within 30 min at 37 degrees C in vitro; type: functional
Procedure, shortened: (§1)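 T. brucei EATRO 110 bloodstream forms from infected rat or mouse blood, 1.5-2 × 10^7/mL in 1:1 phosphate-buffered saline-glucose and MEM, held on ice and used within 8 h. At 37 °C, turbidity was followed at 750 nm. Compound was added at 5–1000 μM final, with Me2SO ≤1% v/v. Phase microscopy scored lysis at 5, 10 and 30 min. MLC is the lowest concentration lysing all within 30 min. Near-MLC concentrations were repeated on 2–3 harvests.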

Mus musculus [2] = test: Maximum tolerated (nonfatal) intraperitoneal dose tested in mice infected with Trypanosoma brucei.
Mus musculus [3] = test: Maximum tolerated (nonfatal) intraperitoneal dose tested in mice infected with Trypanosoma brucei.; type: functional
Procedure, shortened: (§2)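 Female Swiss-Webster mice (20-25 g) infected ip with 5×10^4 T. brucei EATRO 110 in freshly drawn infected mouse blood diluted with minimum essential medium. Groups of five mice received compound ip 4-6 h post-infection, as a milled suspension in saline with 0.25% methylcellulose or as a saline solution. A dose was scored toxic if mean survival was <90% of untreated controls or deaths occurred within 72 h; the compound was then retested at a lower dose.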

Trypanosoma brucei [4] = test: Minimum concentration producing complete lysis of all trypanosomes within 30 min at 37 degrees C in vitro in the presence of bovine serum albumin.; type: functional, organism-based
Procedure, shortened: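 Trypanolysis of T. brucei EATRO 110 bloodstream forms (1.5-2 × 10^7/mL, 1:1 phosphate-buffered saline-glucose/MEM) with 0.3% bovine serum albumin added to the suspending medium, 37 °C. Compound was added at 5–1000 μM final with Me2SO ≤1% v/v. Turbidity was read at 750 nm and lysis checked microscopically at 5, 10 and 30 min. MLC is the lowest concentration giving complete lysis within 30 min.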

Mus musculus [5] = test: Maximum tolerated (nonfatal) intraperitoneal dose tested in mice infected with Trypanosoma brucei; type: functional; procedure, shortened: as §2
Trypanosoma brucei [6] = test: Minimum concentration producing complete lysis of all trypanosomes within 30 min at 37 degrees C in vitro; IA is Inactive at 5 uM; type: functional, organism-based; procedure, shortened: as §1

Structure (SMILES): CNc1sc2c(C)c(O)c3ccccc3c2[n+]1C.[Cl-]
- Min lytic concentration (Trypanosoma brucei [1]): 100 µM
- Max dose (Mus musculus [2]): 50 mg/kg

Structure (SMILES): COc1ccc(Nc2nc3c(s2)c(C)c(O)c2ccccc23)cc1.Cl
- Max dose (Mus musculus [3]): 400 mg/kg
- Min lytic concentration (Trypanosoma brucei [1]): 10 µM

Structure (SMILES): CCCCCCCCNc1sc2c(C)c(O)c3ccccc3c2[n+]1C.[Cl-]
- Min lytic concentration (Trypanosoma brucei [1]): 10 µM
- Max dose (Mus musculus [2]): 200 mg/kg

Structure (SMILES): Nc1nc(N)nc(Nc2ccc([As]3SCC(CO)S3)cc2)n1 (configuration not stated) [MELARSOPROL]
- Min lytic concentration (Trypanosoma brucei [1]): 100 µM

Structure (SMILES): Cc1c(O)c2ccccc2c2c1sc(NCC(C)C)[n+]2CC(C)C.[Cl-]
- Min lytic concentration (Trypanosoma brucei [1]): 10 µM
- Max dose (Mus musculus [2]): 200 mg/kg

Structure (SMILES): Cc1c(O)c2ccccc2c2c1sc1[n+]2CCCN1.[Cl-]
- Min lytic concentration (Trypanosoma brucei [1]): >100 µM
- Max dose (Mus musculus [2]): 200 mg/kg

Structure (SMILES): Cc1c(O)c2ccccc2c2c1sc1[n+]2CCN1.[Cl-]
- Min lytic concentration (Trypanosoma brucei [1]): 30 µM
- Max dose (Mus musculus [2]): 200 mg/kg

Structure (SMILES): CCNc1sc2c(C)c(O)c3ccccc3c2[n+]1CC.[Cl-]
- Min lytic concentration (Trypanosoma brucei [1]): 50 µM
- Concentration (Trypanosoma brucei [4]): 200 µM
- Max dose (Mus musculus [2]): 200 mg/kg

Structure (SMILES): C=CCNc1nc2c(s1)c(C)c(O)c1ccccc12.Cl
- Min lytic concentration (Trypanosoma brucei [1]): 20 µM
- Max dose (Mus musculus [2]): 200 mg/kg

Structure (SMILES): CNc1nc2c(s1)c(C)c(O)c1ccccc12.Cl
- Max dose (Mus musculus [3]): 100 mg/kg
- Min lytic concentration (Trypanosoma brucei [1]): 30 µM

Structure (SMILES): Cc1c(O)c2ccccc2c2c1sc(NCCc1ccccc1)[n+]2C.[Cl-]
- Min lytic concentration (Trypanosoma brucei [1]): 10 µM
- Max dose (Mus musculus [2]): 400 mg/kg

Structure (SMILES): Cc1c(O)c2ccccc2c2c1sc(Nc1ccccc1)[n+]2C.[Cl-]
- Min lytic concentration (Trypanosoma brucei [1]): 10 µM
- Max dose (Mus musculus [2]): 200 mg/kg

Structure (SMILES): Cc1c(O)c2ccccc2c2c1sc(NC1CCCCC1)[n+]2CCO.[Cl-]
- Min lytic concentration (Trypanosoma brucei [1]): 20 µM
- Max dose (Mus musculus [2]): 400 mg/kg

Structure (SMILES): Cl.Nc1nc2c(cc(O)c3ccccc32)s1
- Max dose (Mus musculus [5]): 100 mg/kg
- Min lytic concentration (Trypanosoma brucei [1]): >500 µM

Structure (SMILES): CC(=O)c1cccc(Nc2sc3c(C)c(O)c4ccccc4c3[n+]2C)c1
- Min lytic concentration (Trypanosoma brucei [6]): inactive
- Max dose (Mus musculus [2]): 200 mg/kg

Structure (SMILES): Cc1c(O)c2ccccc2c2nc(N)sc12.Cl
- Max dose (Mus musculus [3]): 50 mg/kg
- Min lytic concentration (Trypanosoma brucei [1]): 100 µM

Structure (SMILES): Cc1c(O)c2ccccc2c2c1sc(NCCCN1CCN(C)CC1)[n+]2C.Cl.[Cl-]
- Min lytic concentration (Trypanosoma brucei [1]): 100 µM
- Concentration (Trypanosoma brucei [4]): 100 µM
- Max dose (Mus musculus [2]): 100 mg/kg

Structure (SMILES): CCCCCCNc1sc2c(C)c(O)c3ccccc3c2[n+]1CCCCCC.[Cl-]
- Min lytic concentration (Trypanosoma brucei [1]): >10 µM
- Max dose (Mus musculus [2]): 200 mg/kg

Structure (SMILES): Cc1c(O)c2ccccc2c2nc(Nc3ccccc3)sc12.Cl
- Min lytic concentration (Trypanosoma brucei [1]): 20 µM
- Max dose (Mus musculus [2]): 200 mg/kg

Structure (SMILES): Cc1c(O)c2ccccc2c2c1sc(Nc1ccccc1)[n+]2CCO.[Cl-]
- Min lytic concentration (Trypanosoma brucei [1]): >5 µM
- Max dose (Mus musculus [2]): 400 mg/kg

Structure (SMILES): C=CCNc1sc2c(C)c(O)c3ccccc3c2[n+]1CC=C.[Cl-]
- Min lytic concentration (Trypanosoma brucei [1]): 20 µM
- Max dose (Mus musculus [2]): 400 mg/kg

Structure (SMILES): CCCNc1sc2c(C)c(O)c3ccccc3c2[n+]1CCC.[Cl-]
- Min lytic concentration (Trypanosoma brucei [1]): 30 µM
- Max dose (Mus musculus [2]): 400 mg/kg

Structure (SMILES): CCCCNc1sc2c(C)c(O)c3ccccc3c2[n+]1CCCC.[Cl-]
- Min lytic concentration (Trypanosoma brucei [1]): 10 µM
- Concentration (Trypanosoma brucei [4]): 100 µM
- Max dose (Mus musculus [2]): 400 mg/kg

Structure (SMILES): Cc1c(O)c2ccccc2c2c1sc(NCCO)[n+]2C.[Cl-]
- Min lytic concentration (Trypanosoma brucei [1]): 100 µM
- Max dose (Mus musculus [2]): 100 mg/kg

Structure (SMILES): COCCNc1sc2c(C)c(O)c3ccccc3c2[n+]1C.[Cl-]
- Min lytic concentration (Trypanosoma brucei [1]): 50 µM
- Max dose (Mus musculus [2]): 50 mg/kg

Structure (SMILES): Cc1c(O)c2ccccc2c2c1sc(NCCCN(CCO)CCO)[n+]2C.[Cl-]
- Min lytic concentration (Trypanosoma brucei [1]): 100 µM
- Concentration (Trypanosoma brucei [4]): 200 µM
- Max dose (Mus musculus [2]): 50 mg/kg

Structure (SMILES): CCCCNc1sc2c(C)c(O)c3ccccc3c2[n+]1C.[Cl-]
- Min lytic concentration (Trypanosoma brucei [1]): 10 µM
- Max dose (Mus musculus [2]): 200 mg/kg
